Experiment [1] has as its target T1, Beta-adrenergic receptor kinase 1 (Homo sapiens) (UniProt P25098).
T1 sequence (whole entry): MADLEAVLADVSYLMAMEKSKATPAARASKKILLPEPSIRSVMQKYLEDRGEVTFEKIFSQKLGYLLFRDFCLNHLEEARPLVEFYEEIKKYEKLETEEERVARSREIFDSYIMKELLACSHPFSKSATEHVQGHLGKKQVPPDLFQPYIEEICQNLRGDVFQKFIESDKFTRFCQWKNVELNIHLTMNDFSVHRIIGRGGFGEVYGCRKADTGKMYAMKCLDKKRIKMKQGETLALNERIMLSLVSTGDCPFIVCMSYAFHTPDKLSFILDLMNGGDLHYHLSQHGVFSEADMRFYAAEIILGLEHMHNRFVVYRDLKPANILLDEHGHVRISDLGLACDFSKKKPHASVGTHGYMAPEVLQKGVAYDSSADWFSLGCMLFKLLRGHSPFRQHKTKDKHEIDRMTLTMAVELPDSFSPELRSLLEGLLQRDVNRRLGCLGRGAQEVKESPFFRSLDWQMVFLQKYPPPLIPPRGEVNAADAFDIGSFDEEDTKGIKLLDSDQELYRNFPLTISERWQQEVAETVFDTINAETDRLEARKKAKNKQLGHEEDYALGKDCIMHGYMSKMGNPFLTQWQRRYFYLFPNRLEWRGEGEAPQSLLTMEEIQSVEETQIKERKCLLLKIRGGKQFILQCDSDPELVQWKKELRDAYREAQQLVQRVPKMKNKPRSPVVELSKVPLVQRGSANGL
In words: Inhibition of human recombinant BARK1 at 40 nM in presence of ATP by radiometric assay relative to control. A digest of the protocol: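 Part of a radiometric in vitro activity panel of 327 recombinant human kinases. Each kinase was tested in duplicate at one inhibitor concentration. Activity remaining was expressed as a percentage of the vehicle control, and percent inhibition was taken as 100 minus that value.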

Experiment [2] addresses Serine/threonine-protein kinase PAK 6 (Homo sapiens) (UniProt Q9NQU5). Description: Inhibition of human recombinant PAK6 at 40 nM related to control ULK1.
For experiment [3], the target named is cAMP-dependent protein kinase catalytic subunit beta (Homo sapiens) (UniProt P22694). In words: Inhibition of human recombinant PKACbeta at 40 nM related to control ULK1.
The target of experiment [4] is T2, Inhibitor of nuclear factor kappa-B kinase subunit beta (Homo sapiens) (UniProt O14920).
T2 sequence (whole entry): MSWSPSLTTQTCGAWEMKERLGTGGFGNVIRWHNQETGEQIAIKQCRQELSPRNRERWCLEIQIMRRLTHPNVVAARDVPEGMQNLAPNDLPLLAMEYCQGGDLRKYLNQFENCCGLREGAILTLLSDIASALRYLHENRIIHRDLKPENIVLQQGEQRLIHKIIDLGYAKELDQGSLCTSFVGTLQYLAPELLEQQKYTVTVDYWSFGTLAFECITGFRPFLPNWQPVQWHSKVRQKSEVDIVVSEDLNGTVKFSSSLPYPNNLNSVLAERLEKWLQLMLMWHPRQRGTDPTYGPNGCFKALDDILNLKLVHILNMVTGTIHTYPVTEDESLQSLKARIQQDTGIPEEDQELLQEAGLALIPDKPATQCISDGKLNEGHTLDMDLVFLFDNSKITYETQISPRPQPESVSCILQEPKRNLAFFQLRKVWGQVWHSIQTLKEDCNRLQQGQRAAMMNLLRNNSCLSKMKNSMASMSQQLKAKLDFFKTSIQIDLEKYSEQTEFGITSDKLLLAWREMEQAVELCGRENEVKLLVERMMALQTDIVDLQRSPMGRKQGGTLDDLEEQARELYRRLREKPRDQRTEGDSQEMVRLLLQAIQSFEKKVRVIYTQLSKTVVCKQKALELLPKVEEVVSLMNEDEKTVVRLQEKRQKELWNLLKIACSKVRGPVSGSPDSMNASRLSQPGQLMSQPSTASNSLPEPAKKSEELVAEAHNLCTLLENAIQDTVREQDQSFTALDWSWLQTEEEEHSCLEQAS
Description: Inhibition of human recombinant IKKb at 40 nM related to control ULK1.

Experiment [5] addresses Tyrosine-protein kinase FRK (Homo sapiens) (UniProt P42685). Description: Inhibition of human recombinant FRK at 500 nM related to control ULK1.
In experiment [6] the target is Cyclin-dependent kinase 13 (Homo sapiens) (UniProt Q14004). Description: Inhibition of human recombinant CHED at 500 nM related to control ULK1.
Experiment [7] concerns the target Macrophage-stimulating protein receptor (Homo sapiens) (UniProt Q04912). Description: Inhibition of human recombinant RON at 500 nM in presence of ATP by radiometric assay relative to control.
The target in experiment [8] is T3, Testis-specific serine/threonine-protein kinase 1 (Homo sapiens) (UniProt Q9BXA7).
T3 sequence (whole entry): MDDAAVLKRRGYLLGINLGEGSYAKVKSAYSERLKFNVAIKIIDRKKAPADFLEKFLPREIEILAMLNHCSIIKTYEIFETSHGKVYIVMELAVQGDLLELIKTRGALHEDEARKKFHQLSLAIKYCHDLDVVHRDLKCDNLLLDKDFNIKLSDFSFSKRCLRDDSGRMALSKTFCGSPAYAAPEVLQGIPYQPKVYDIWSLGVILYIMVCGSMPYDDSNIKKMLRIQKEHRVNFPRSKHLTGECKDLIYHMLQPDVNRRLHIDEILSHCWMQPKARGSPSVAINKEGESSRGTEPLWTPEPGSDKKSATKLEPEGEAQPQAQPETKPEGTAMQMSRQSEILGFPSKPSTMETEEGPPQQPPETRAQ
In words: Inhibition of human recombinant TSSK1 at 500 nM related to control ULK1.

In experiment [9] the target is Angiopoietin-1 receptor (Homo sapiens) (UniProt Q02763). In words: Inhibition of human recombinant Tie2 at 500 nM related to control ULK1.
Angiopoietin-1 receptor (Homo sapiens), sequence (Q02763 whole entry): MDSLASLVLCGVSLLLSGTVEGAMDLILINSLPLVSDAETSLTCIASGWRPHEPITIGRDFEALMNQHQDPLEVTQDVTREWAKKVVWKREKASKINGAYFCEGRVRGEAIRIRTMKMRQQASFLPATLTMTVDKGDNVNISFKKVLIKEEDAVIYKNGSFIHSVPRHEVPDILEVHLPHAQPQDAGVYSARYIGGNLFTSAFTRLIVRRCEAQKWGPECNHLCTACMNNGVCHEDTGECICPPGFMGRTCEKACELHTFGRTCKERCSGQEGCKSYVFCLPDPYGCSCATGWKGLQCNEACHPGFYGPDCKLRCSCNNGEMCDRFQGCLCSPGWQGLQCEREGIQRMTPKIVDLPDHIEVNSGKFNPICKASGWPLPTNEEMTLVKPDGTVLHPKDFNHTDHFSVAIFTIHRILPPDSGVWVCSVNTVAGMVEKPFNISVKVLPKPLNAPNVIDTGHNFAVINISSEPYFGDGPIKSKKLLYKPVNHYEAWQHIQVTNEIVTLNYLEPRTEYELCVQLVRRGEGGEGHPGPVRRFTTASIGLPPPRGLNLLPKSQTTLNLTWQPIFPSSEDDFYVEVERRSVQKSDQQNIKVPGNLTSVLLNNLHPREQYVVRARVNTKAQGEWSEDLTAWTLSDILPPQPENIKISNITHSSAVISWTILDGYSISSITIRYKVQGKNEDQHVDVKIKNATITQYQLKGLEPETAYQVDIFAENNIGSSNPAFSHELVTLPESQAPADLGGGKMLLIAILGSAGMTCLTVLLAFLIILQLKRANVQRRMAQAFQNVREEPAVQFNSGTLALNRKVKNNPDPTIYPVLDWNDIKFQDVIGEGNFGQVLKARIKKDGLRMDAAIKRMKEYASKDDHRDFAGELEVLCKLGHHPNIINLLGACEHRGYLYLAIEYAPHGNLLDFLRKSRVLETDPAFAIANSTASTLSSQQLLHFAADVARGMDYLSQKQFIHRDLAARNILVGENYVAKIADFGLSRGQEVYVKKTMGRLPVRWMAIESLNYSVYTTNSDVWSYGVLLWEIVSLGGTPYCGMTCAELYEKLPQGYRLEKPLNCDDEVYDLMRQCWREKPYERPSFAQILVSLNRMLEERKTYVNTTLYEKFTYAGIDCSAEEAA
Experiment [10] deals with Activin receptor type-1-like (Homo sapiens) (UniProt P37023). In words: Inhibition of human recombinant ALK1 at 500 nM related to control ULK1. A digest of the protocol:
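Panel of 327 recombinant human kinases, each assayed in vitro by radiometric activity assay in duplicate at a single inhibitor concentration per compound, chosen with reference to its ULK1 inhibition. Activity remaining was expressed as percent of vehicle control, and percent inhibition was calculated as 100 minus percent activity remaining.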

Experiment [11] concerns the target Serine/threonine-protein kinase PAK 6 (Homo sapiens) (UniProt Q9NQU5). In words: Inhibition of human recombinant PAK6 at 15 nM related to control ULK1.
The target of experiment [12] is Serine/threonine-protein kinase PLK3 (Homo sapiens) (UniProt Q9H4B4). In words: Inhibition of human recombinant PLK3 at 15 nM related to control ULK1.
Serine/threonine-protein kinase PLK3 (Homo sapiens), sequence (Q9H4B4 whole entry, looked up): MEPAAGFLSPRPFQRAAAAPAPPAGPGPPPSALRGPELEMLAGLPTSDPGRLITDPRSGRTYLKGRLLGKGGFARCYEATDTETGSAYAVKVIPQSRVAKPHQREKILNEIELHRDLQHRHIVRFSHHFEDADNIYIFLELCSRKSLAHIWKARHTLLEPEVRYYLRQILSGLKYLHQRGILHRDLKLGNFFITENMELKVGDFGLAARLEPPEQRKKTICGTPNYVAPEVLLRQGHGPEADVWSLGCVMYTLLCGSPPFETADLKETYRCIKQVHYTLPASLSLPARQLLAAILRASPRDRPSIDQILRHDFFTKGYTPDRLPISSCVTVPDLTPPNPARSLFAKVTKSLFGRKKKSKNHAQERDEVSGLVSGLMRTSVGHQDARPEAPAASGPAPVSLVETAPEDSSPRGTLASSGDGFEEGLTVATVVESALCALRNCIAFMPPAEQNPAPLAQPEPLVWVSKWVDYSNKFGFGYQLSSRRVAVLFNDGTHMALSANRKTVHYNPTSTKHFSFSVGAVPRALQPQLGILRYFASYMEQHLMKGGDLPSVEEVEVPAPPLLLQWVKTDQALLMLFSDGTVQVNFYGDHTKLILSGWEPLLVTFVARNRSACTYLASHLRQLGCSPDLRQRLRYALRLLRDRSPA
In experiment [13] the target is Insulin receptor-related protein (Homo sapiens) (UniProt P14616). Description: Inhibition of human recombinant IRR at 15 nM in presence of ATP by radiometric assay relative to control.
Insulin receptor-related protein (Homo sapiens), sequence (P14616 27-742 limits assumed): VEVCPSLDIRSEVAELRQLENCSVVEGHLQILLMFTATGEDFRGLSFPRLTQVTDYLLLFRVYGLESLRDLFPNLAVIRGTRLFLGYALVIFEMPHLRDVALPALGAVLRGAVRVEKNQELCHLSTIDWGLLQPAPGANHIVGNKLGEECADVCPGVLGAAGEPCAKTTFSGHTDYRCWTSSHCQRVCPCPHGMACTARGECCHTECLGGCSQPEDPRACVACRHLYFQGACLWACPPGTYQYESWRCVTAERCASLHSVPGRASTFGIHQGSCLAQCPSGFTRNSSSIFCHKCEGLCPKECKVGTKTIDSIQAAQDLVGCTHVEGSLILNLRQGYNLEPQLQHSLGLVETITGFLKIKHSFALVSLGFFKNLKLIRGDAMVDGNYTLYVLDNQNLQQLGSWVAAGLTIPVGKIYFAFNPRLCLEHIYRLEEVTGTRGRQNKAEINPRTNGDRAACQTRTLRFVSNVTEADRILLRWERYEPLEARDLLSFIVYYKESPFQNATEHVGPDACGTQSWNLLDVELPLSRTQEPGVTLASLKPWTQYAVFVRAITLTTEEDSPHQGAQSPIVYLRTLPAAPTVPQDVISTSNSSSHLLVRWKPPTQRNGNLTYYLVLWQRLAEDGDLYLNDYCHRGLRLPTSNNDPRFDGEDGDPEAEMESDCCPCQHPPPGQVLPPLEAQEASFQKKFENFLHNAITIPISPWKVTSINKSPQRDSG
Insulin receptor-related protein (Homo sapiens), sequence (P14616 747-1297 limits assumed): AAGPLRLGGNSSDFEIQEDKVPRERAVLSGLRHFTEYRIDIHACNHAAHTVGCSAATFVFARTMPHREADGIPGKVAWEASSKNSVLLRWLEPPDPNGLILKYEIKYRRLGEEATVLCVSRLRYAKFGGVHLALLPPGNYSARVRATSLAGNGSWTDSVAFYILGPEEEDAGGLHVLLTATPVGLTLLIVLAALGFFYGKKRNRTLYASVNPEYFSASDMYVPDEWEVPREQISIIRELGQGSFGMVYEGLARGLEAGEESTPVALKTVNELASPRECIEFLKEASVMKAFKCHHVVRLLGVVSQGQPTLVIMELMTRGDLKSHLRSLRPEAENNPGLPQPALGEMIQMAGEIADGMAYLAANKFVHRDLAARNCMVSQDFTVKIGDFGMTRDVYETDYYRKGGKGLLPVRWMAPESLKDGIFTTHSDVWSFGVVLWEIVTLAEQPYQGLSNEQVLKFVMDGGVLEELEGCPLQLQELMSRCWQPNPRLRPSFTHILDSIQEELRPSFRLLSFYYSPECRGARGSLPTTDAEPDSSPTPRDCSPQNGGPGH

Structures are written as SMILES.

Serine/threonine-protein kinase PAK 6 (Homo sapiens), sequence (Q9NQU5 whole entry, looked up): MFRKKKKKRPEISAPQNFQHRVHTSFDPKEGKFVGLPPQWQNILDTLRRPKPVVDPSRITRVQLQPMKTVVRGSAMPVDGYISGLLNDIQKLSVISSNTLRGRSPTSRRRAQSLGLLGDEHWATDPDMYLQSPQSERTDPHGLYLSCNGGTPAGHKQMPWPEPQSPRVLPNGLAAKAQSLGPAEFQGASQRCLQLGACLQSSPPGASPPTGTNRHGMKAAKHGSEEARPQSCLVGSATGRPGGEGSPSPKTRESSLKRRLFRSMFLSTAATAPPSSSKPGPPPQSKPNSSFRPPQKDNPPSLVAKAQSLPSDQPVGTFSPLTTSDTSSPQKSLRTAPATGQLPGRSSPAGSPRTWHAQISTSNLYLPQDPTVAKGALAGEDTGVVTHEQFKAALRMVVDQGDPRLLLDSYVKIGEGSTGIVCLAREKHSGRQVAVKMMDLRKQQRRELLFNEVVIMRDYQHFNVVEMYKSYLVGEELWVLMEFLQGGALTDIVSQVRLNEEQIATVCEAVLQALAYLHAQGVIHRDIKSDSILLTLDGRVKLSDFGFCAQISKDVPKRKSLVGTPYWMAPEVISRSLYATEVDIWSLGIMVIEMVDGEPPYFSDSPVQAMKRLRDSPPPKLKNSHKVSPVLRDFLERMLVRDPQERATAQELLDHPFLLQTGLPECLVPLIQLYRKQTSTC
Activin receptor type-1-like (Homo sapiens), sequence (P37023 whole entry): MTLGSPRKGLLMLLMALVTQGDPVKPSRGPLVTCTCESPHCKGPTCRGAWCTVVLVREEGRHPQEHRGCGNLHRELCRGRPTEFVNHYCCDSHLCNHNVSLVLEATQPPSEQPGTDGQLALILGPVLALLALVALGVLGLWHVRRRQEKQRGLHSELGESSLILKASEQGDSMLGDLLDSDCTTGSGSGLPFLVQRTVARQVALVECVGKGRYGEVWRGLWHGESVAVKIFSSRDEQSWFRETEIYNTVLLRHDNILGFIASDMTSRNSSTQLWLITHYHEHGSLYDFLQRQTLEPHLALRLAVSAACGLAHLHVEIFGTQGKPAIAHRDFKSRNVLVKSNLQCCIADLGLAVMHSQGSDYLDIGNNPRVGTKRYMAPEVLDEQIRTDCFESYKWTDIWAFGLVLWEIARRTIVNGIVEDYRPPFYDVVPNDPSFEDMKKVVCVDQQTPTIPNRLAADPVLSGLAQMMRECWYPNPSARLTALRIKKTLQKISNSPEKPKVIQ
Tyrosine-protein kinase FRK (Homo sapiens), sequence (P42685 whole entry): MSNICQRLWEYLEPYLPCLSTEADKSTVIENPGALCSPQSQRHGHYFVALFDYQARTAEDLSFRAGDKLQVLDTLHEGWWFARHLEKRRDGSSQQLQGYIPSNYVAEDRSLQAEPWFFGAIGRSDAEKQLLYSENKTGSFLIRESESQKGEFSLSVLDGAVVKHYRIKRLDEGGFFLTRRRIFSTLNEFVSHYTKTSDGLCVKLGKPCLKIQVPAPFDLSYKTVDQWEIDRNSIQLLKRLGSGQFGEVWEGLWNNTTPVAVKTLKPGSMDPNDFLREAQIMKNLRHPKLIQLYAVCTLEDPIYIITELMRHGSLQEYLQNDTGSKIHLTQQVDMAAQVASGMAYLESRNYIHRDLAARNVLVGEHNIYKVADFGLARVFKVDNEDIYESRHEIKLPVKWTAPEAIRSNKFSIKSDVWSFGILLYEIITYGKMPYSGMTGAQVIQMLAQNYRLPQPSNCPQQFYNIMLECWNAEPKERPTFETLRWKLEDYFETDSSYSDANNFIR

The term inhibition denotes the percentage by which the read-out fell short of the control. For the molecule `O=C(N[C@@H](C1CC1)C(F)(F)F)c1cc(-c2cnn3cc(-c4ccc(F)cc4)cnc23)cs1`, the inhibition in [1] turned out to be 3%. The fold change (FC) is 0.1 in [2], 0 in [3] and 0 in [4].

As to `CNC(=O)c1ccccc1Oc1nc(Nc2cc(OC)c(OC)c(OC)c2)ncc1Br`, the fold change (FC) was determined as 0.12 in [5]; 0 in [6]; 0 in [8]; 0.31 in experiment [9]; 0 in experiment [10]. Moreover, the inhibition in experiment [7] was determined as 1%.

With `CC(C)[C@H](NC(=O)c1cc(-c2cnn3cc(-c4ccc(OCCN5CCCCC5)cc4)cnc23)cs1)C(F)(F)F`, the fold change (FC) in experiment [11] was determined as 0; in experiment [12], 0.03. In [13], the inhibition amounted to 2%.

For the origin of these results see ChEMBL document CHEMBL5653631, “A Potent and Selective ULK1 Inhibitor Suppresses Autophagy and Sensitizes Cancer Cells to Nutrient Stress” (iScience, 2018).
